Assay results reported in ChEMBL document CHEMBL2046289, “Novel 2-(2-(benzylthio)-1H-benzo[d]imidazol-1-yl)acetic acids: discovery and hit-to-lead evolution of a selective CRTh2 receptor antagonist chemotype” (Bioorg Med Chem Lett, 2012).
Values after ≈ are worked out from the molar mass of the structure shown.

Experiments:
[1] = target: T1, Prostaglandin D2 receptor 2 (Homo sapiens, UniProt Q9Y5Y4); experiment: Displacement of [3H]-PGD2 from human CRTh2 receptor expressed in HEK293 cells; type: cell-based
T1 sequence (Q9Y5Y4 whole entry): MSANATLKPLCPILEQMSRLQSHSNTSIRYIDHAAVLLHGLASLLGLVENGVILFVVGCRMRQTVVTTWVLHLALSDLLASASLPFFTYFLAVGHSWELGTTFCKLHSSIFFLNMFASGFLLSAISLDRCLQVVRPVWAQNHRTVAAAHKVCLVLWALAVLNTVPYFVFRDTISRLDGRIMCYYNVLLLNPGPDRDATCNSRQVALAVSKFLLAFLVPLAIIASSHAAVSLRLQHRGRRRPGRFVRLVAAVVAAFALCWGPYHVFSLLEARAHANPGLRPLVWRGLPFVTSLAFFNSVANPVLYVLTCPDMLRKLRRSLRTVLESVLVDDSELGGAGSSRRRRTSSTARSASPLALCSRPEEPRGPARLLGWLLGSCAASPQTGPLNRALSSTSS

[2] = target: T1, Prostaglandin D2 receptor 2; experiment: Antagonist activity at human CRTh2 receptor expressed in HEK293 cells assessed as inhibition of PGD2-induced calcium flux by FLIPR assay; type: functional, cell-based
[3] = target: T1, Prostaglandin D2 receptor 2; experiment: Displacement of [3H]-PGD2 from human CRTh2 receptor expressed in HEK293 cells in presence of 0.5% human serum albumin; type: cell-based
[4] = Stability of the compound in simulated gastric fluid assessed as compound remaining after 1 hr; type: physicochemical; conditions: read-out: Stability
Procedure, shortened: (§1)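 Compound incubated in simulated gastric fluid for 1 h or simulated intestinal fluid for 4 h; unchanged parent recovered quantified by LC-MS, expressed as % parent remaining.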

[5] = Intrinsic clearance in human liver microsomes assessed per mg protein; type: ADME, Microsome; conditions: read-out: CLH
Cytochrome P450 2D6 = Cytochrome P450 2D6 (Homo sapiens, UniProt P10635); experiment: Inhibition of CYP2D6; type: ADME
Sequence of Cytochrome P450 2D6 (P10635 whole entry): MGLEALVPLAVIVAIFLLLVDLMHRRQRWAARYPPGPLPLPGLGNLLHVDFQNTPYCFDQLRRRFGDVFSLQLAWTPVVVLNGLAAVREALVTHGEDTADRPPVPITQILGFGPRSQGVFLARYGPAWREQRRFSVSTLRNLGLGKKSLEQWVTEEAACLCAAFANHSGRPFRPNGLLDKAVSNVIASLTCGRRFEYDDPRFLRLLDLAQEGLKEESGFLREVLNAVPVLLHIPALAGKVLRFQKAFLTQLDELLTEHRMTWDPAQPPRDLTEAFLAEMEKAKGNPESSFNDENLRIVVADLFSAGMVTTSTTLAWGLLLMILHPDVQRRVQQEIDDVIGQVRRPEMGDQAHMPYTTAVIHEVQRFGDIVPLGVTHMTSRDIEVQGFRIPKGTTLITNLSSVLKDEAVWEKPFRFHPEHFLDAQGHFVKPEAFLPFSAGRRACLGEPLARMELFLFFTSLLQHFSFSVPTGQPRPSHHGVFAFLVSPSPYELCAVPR

Cytochrome P450 3A4 [6] = target: T2, Cytochrome P450 3A4 (Homo sapiens, UniProt P08684); experiment: Inhibition of CYP3A4 using testosterone as substrate; type: ADME
T2 sequence (P08684 whole entry): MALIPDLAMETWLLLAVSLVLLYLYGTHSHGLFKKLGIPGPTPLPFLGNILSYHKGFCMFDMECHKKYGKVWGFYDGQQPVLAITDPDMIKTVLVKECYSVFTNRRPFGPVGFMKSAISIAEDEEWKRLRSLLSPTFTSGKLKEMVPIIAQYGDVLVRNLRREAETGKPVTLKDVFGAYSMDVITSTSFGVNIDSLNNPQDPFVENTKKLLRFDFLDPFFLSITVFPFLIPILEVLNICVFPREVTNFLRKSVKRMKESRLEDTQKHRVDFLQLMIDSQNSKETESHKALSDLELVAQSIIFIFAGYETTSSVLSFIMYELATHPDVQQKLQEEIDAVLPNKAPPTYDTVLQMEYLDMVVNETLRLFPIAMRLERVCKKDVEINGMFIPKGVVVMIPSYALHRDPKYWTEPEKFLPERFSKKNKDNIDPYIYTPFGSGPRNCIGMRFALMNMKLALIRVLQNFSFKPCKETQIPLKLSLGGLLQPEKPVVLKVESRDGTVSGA

[7] = Intrinsic clearance in rat liver microsomes assessed per mg protein; type: ADME, Microsome; conditions: read-out: CLH
Cytochrome P450 3A4 [8] = target: T2, Cytochrome P450 3A4; experiment: Inhibition of CYP3A4 using midazolam as substrate; type: ADME
[9] = Intrinsic clearance in rat hepatocytes assessed per 10^6 cells; type: ADME, cell-based, Hepatocyte; conditions: read-out: CLH
Cytochrome P450 2C9 = Cytochrome P450 2C9 (Homo sapiens, UniProt P11712); experiment: Inhibition of CYP2C9; type: ADME
Sequence of Cytochrome P450 2C9 (P11712 whole entry): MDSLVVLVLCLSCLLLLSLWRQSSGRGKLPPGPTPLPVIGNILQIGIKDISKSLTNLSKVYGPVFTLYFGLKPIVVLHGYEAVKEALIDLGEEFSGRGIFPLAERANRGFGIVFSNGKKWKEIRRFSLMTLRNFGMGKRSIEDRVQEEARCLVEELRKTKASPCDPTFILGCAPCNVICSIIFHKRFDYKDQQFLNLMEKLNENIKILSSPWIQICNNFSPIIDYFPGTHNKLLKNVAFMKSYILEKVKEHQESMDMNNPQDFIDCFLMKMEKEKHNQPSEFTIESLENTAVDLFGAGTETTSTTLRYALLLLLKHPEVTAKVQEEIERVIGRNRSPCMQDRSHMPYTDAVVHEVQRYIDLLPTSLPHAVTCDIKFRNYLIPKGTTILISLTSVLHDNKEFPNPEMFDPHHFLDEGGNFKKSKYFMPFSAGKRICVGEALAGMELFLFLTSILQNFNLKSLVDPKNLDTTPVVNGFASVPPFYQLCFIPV

[10] = target: T3, Prostaglandin D2 receptor (Homo sapiens, UniProt Q13258); experiment: Displacement of [3H]-PGD2 from human DP1 receptor expressed in CHO cells; type: cell-based
T3 sequence (Q13258 whole entry): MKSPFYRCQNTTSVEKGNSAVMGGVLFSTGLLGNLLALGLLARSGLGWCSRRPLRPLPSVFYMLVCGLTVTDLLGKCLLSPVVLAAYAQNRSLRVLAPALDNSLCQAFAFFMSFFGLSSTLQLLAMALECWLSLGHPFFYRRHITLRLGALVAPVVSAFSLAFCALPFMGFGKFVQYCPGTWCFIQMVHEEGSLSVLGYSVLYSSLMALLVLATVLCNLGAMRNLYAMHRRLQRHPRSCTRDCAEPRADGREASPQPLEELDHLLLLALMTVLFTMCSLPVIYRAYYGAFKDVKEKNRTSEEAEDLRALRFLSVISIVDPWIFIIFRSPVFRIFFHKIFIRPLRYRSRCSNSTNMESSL

[11] = Solubility of the compound in 0.1 M HCl; type: physicochemical; conditions: buffer
[12] = Metabolic stability of the compound in human plasma assessed as compound remaining after 4 hrs; type: ADME, cell-free; conditions: read-out: Stability
[13] = Solubility of the compound in Tris buffer at pH 9; type: physicochemical
[14] = Stability of the compound in simulated intestinal fluid assessed as compound remaining after 4 hrs; type: physicochemical; conditions: read-out: Stability; procedure, shortened: as §1
[15] = Lipophilicity, log D of the compound at pH 7.4; type: physicochemical; conditions: buffer
[16] = Solubility of the compound in phosphate buffer at pH 7; type: physicochemical
[17] = Volume of distribution at steady state in Wistar rat at 1 mg/kg, iv and 10 mg/kg, po; type: ADME, organism-based; conditions: in vivo, read-out: Vdss
Procedure, shortened: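 Male Wistar rats, 3 animals per experiment; intravenous dose 1 mg/kg and oral dose 10 mg/kg, each given as a solution.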

SMILES | IC50 [1] [nM] | further results
O=C(O)Cn1c(SCCOc2ccc(Cl)cc2)nc2ccccc21 | 1500 | IC50 [2]: 6600 nM
O=C(O)Cn1c(SCc2ccccc2)nc2ccccc21 | 388 | –
O=C(O)Cn1c(SCCOc2ccccc2)nc2ccccc21 | 590 | –
COC(=O)c1cccc(CSc2nc3ccccc3n2CC(=O)O)c1 | 450 | –
O=C(O)Cn1c(SCCOc2ccc3ccccc3c2)nc2ccccc21 | 2500 | –
O=C(O)Cn1c(SCCOc2cccc3ccccc23)nc2ccccc21 | 2000 | –
O=C(O)Cn1c(SCCCOc2ccccc2)nc2ccccc21 | 786 | –
O=C(O)Cn1c(SCCCCOc2ccccc2)nc2ccccc21 | 1400 | –
O=C(O)Cn1c(SCCCc2ccccc2)nc2ccccc21 | 475 | –
O=C(O)Cn1c(SCCCNc2ccccc2)nc2ccccc21 | 2690 | –
O=C(O)Cn1c(SCCNc2ccccc2)nc2ccccc21 | 7690 | –
CCCCCCSc1nc2ccccc2n1CC(=O)O | 1360 | –
CCCCCSc1nc2ccccc2n1CC(=O)O | 1240 | –
CCCCSc1nc2ccccc2n1CC(=O)O | 2370 | –
CCOC(=O)CCSc1nc2ccccc2n1CC(=O)O | 11400 | –
CCOC(=O)CCCSc1nc2ccccc2n1CC(=O)O | 4410 | –
CCOC(=O)CCCCSc1nc2ccccc2n1CC(=O)O | 2360 | –
CCOC(=O)CCCCCSc1nc2ccccc2n1CC(=O)O | 1010 | –
CCNC(=O)CCCCSc1nc2ccccc2n1CC(=O)O | > 10000 | –
O=C(O)Cn1c(SCc2ccc(Cl)cc2)nc2ccccc21 | 160 | –
O=C(O)Cn1c(SCc2cccc(Cl)c2)nc2ccccc21 | 186 | –
O=C(O)Cn1c(SCc2ccccc2Cl)nc2ccccc21 | 370 | –
COc1ccc(CSc2nc3ccccc3n2CC(=O)O)cc1 | 210 | –

SMILES | IC50 [1] [nM] | further results
COc1cccc(CSc2nc3ccccc3n2CC(=O)O)c1 | 72 | –
COc1ccccc1CSc1nc2ccccc2n1CC(=O)O | 1100 | –
Cc1ccc(CSc2nc3ccccc3n2CC(=O)O)cc1 | 220 | –
Cc1cccc(CSc2nc3ccccc3n2CC(=O)O)c1 | 105 | –
Cc1ccccc1CSc1nc2ccccc2n1CC(=O)O | 810 | –
O=C(O)Cn1c(SCc2ccc(Br)cc2)nc2ccccc21 | 220 | –
O=C(O)Cn1c(SCc2cccc(Br)c2)nc2ccccc21 | 370 | –
O=C(O)Cn1c(SCc2ccccc2Br)nc2ccccc21 | 580 | –
COC(=O)c1ccc(CSc2nc3ccccc3n2CC(=O)O)cc1 | 10600 | –
COC(=O)c1ccccc1CSc1nc2ccccc2n1CC(=O)O | 520 | –
O=C(O)Cn1c(SCc2ccc(Cl)c(Cl)c2)nc2ccccc21 | 380 | –
O=C(O)Cn1c(SCc2cc(Cl)ccc2Cl)nc2ccccc21 | 470 | –
COc1ccc(C)cc1CSc1nc2ccccc2n1CC(=O)O | 1200 | –
COc1ccc(Cl)cc1CSc1nc2ccccc2n1CC(=O)O | 740 | –
COc1ccc(OC)c(CSc2nc3ccccc3n2CC(=O)O)c1 | 1600 | –
COC(=O)c1ccc(OC)c(CSc2nc3ccccc3n2CC(=O)O)c1 | 29 | –
COC(=O)c1cccc(CSc2nc3ccccc3n2CC(=O)O)c1Br | 2900 | –
COC(=O)c1cc(CSc2nc3ccccc3n2CC(=O)O)ccc1Br | 980 | –
COC(=O)c1cc(Br)cc(CSc2nc3ccccc3n2CC(=O)O)c1 | 330 | –
COC(=O)c1ccc(Br)c(CSc2nc3ccccc3n2CC(=O)O)c1 | 45 | –
COc1ccc(C(=O)OC(C)C)cc1CSc1nc2ccccc2n1CC(=O)O | 150 | –
CC(=O)c1cccc(CSc2nc3ccccc3n2CC(=O)O)c1 | 230 | –
COc1ccc(C(C)=O)cc1CSc1nc2c(F)cccc2n1CC(=O)O | 5 | IC50 [2]: 10 nM

SMILES | IC50 [1] [nM] | further results
COc1ccc(C(C)=O)cc1CSc1nc2ccc(F)cc2n1CC(=O)O | 45 | IC50 [2]: 89 nM
COc1ccc(C(C)=O)cc1CSc1nc2cc([N+](=O)[O-])ccc2n1CC(=O)O | 2 | IC50 [2]: 3 nM
COc1ccc(C(C)=O)cc1CSc1nc2cc(C(F)(F)F)ccc2n1CC(=O)O | 3 | IC50 [2]: 5 nM
COc1ccc(C(C)=O)cc1CSc1nc2cc(S(C)(=O)=O)ccc2n1CC(=O)O | 41 | IC50 [2]: 50 nM
COc1ccc(C(C)=O)cc1CSc1nc2cc(C(C)=O)ccc2n1CC(=O)O | 33 | IC50 [2]: 63 nM
COc1ccc(C(C)=O)cc1CSc1nc2cc(C=O)ccc2n1CC(=O)O | 4 | IC50 [2]: 9 nM
CCOc1ccc(C(C)=O)cc1CSc1nc2cc(F)ccc2n1CC(=O)O | 4 | IC50 [2]: 5 nM
CCCOc1ccc(C(C)=O)cc1CSc1nc2cc(F)ccc2n1CC(=O)O | 5 | IC50 [2]: 9 nM
CCCCOc1ccc(C(C)=O)cc1CSc1nc2cc(F)ccc2n1CC(=O)O | 9 | IC50 [2]: 12 nM
COc1ccc(C(=O)c2ccccc2)cc1CSc1nc2cc(F)ccc2n1CC(=O)O | 1.7 | IC50 [2]: 4 nM
CCNC(=O)c1ccc(OC)c(CSc2nc3cc(F)ccc3n2CC(=O)O)c1 | 16 | IC50 [2]: 15 nM
CCCCNC(=O)c1ccc(OC)c(CSc2nc3cc(F)ccc3n2CC(=O)O)c1 | 16 | IC50 [3]: 81 nM; remaining at 1 h [4]: 94%; microsomal CLint [5]: 7 µL/min/mg; IC50 (Cytochrome P450 2D6): > 50000 nM; IC50 (Cytochrome P450 3A4 [6]): 7000 nM; microsomal CLint [7]: 60 µL/min/mg; IC50 (Cytochrome P450 3A4 [8]): 4000 nM; hepatocyte CLint [9]: 6 µL/min/1e6 cells; IC50 (Cytochrome P450 2C9): 6000 nM; IC50 [10]: > 10000 nM; IC50 [2]: 15 nM; solubility [11]: 670 µg/mL (≈ 1500 µM); remaining at 4 h [12]: 100%; solubility [13]: > 750 µg/mL; remaining at 4 h [14]: 78%; logD [15]: 0.1; solubility [16]: 719 µg/mL (≈ 1610 µM)
COc1ccc(C(=O)NCc2ccccc2)cc1CSc1nc2cc(F)ccc2n1CC(=O)O | 59 | IC50 [2]: 94 nM
CCN(CC)C(=O)c1ccc(OC)c(CSc2nc3cc(F)ccc3n2CC(=O)O)c1 | 72 | IC50 [2]: 130 nM
CCN(Cc1ccccc1)C(=O)c1ccc(OC)c(CSc2nc3cc(F)ccc3n2CC(=O)O)c1 | 495 | IC50 [2]: 725 nM
COc1ccc(C(=O)N2CCOCC2)cc1CSc1nc2cc(F)ccc2n1CC(=O)O | 107 | IC50 [2]: 91 nM
COc1ccc(C(=O)N2CCc3ccccc32)cc1CSc1nc2cc(F)ccc2n1CC(=O)O | 3 | IC50 [3]: 8 nM; remaining at 1 h [4]: 100%; microsomal CLint [5]: 2 µL/min/mg; IC50 (Cytochrome P450 2D6): > 50000 nM; IC50 (Cytochrome P450 3A4 [6]): 13000 nM; microsomal CLint [7]: 91 µL/min/mg; IC50 (Cytochrome P450 3A4 [8]): 5000 nM; hepatocyte CLint [9]: 12 µL/min/1e6 cells; IC50 (Cytochrome P450 2C9): 28000 nM; IC50 [10]: > 10000 nM; solubility [11]: 158 µg/mL (≈ 321 µM); remaining at 4 h [12]: 93%; solubility [13]: 789 µg/mL (≈ 1610 µM); remaining at 4 h [14]: 100%; logD [15]: 0.3; solubility [16]: 812 µg/mL (≈ 1650 µM)
O=C(O)Cn1c(SCCc2ccccc2)nc2ccccc21 | 881 | –
COc1ccc(C(C)O)cc1CSc1nc2ccccc2n1CC(=O)O (racemic) | 2200 | –
CC(=O)Oc1ccccc1C(=O)O [ASPIRIN] | – | Vd [17]: 1 L/kg
CC(=O)CC(c1ccccc1)c1c(O)c2ccccc2oc1=O (configuration not stated) [WARFARIN] | – | Vd [17]: 1 L/kg
